According to ChEMBL document CHEMBL1126204, “Nucleic acid related compounds. 74. Synthesis and biological activity of 2'(and 3')-deoxy-2'(and 3')-methylenenucleoside analogues that function as mechanism-based inhibitors of S-adenosyl-L-homocysteine hydrolase and/or ribonucleotide reductase” (J Med Chem, 1992):

Columns and labels:
L1210 [1] = test: Concentration required to inhibit the proliferation of L1210 murine leukemia cell line by 50% in presence of exogenous nucleoside dCyd (500 ug/mL).; format: functional, cell-based; details: Mus musculus
How it was run: (§1)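 L1210 murine leukemia cells in Eagle's MEM with 10% inactivated fetal calf serum, 2 mM L-glutamine and 0.075% NaHCO₃. 5 × 10⁵ cells/mL were exposed to test compound (0.001–500 µM) together with the stated exogenous nucleoside at subtoxic level. Incubated 2 days at 37 °C in humidified CO₂. Viable cells were counted by Coulter counter. IC₅₀ = 50% reduction in viable cell number; mean of 2–4 independent experiments.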

L1210 [2] = test: Concentration required to inhibit the proliferation of L1210 murine leukemia cell line by 50% in presence of exogenous nucleoside (d)Thd (5 ug/mL).; format: functional, cell-based; details: Mus musculus; how it was run: as §1
MT4 = test: In vitro inhibition of MT-4 (Human T-lymphocyte) cell proliferation.; format: functional, cell-based
How it was run: (§2)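 Human Molt/4F, MT-4, and Raji cells (wild-type, TK⁻ or dCK⁻) in RPMI-1640 with 10% inactivated FCS, 2 mM L-glutamine and 0.075% NaHCO₃, seeded at 7.5 × 10⁵ cells/mL with compound (0.001–500 µM). Incubated 3 days at 37 °C in humidified CO₂; viable cells counted by Coulter counter. IC₅₀ = 50% reduction in viable cells; means of 2–4 independent experiments.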

Raji [3] = test: Inhibition of human tumor B-lymphoblast Raji/dCK-(dcyd kinase deficient) cell proliferation; format: functional, cell-based; how it was run: as §2
Raji [4] = test: Inhibition of human tumor B-lymphoblast Raji/O cell proliferation; format: functional, cell-based; how it was run: as §2
Raji [5] = test: Inhibition of human tumor B-lymphoblast Raji/TK-(thymidine kinase deficient) cell proliferation; format: functional, cell-based; how it was run: as §2
L1210 [6] = test: In vitro inhibition of L1210 (murine leukemia) cell proliferation.; format: functional, cell-based; details: Mus musculus
How it was run: (§3)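 Murine FM3A or L1210 cells in Eagle's MEM with 10% inactivated FCS, 2 mM L-glutamine and 0.075% NaHCO₃, seeded at 5 × 10⁵ cells/mL with compound (0.001–500 µM). After 2 days at 37 °C in humidified CO₂, viable cells were counted with a Coulter counter. IC₅₀ = 50% fewer viable cells; mean of 2–4 experiments.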

Homo sapiens [7] = organism: Homo sapiens; test: Concentration required to inhibit the proliferation of human T-lymphocyte CEM/dCK-(dcyd kinase deficient) cells by 50%; format: functional
How it was run: (§4)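 Wild-type CEM and kinase-deficient sublines (AK⁻, dCK⁻, AK⁻/dCK⁻) grown in RPMI-1640 with 10% inactivated FCS, 2 mM L-glutamine and 0.075% NaHCO₃. Cells were exposed to compound at 0.001–500 µM for 3 days at 37 °C in humidified CO₂. Viable cells counted by Coulter counter; IC₅₀ = 50% reduction in viable cells. Mean of 2–4 independent experiments.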

L1210 [8] = test: Antitumor activity in mice bearing L1210 murine leukemia cell line at a dose of 50 mg/kg/day.; format: functional, Mus musculus
How it was run: (§5)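 DBA/2 mice (20 g) inoculated ip with 10⁶ L1210 leukemia cells; test agent given ip once daily for 5 successive days beginning 1 day after inoculation, dissolved in Eagle's MEM containing 2.5% Tween (250 μL injection). Untreated tumor-bearing controls; read-out mean survival time in days, 7–15 mice per group.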

[9] = In vitro inhibition of FM3A (murine carcinoma) cell proliferation.; format: functional; details: Mus musculus; how it was run: as §3
[10] = In vitro inhibition of Molt/4f (Human T-lymphoblast) cell proliferation.; format: functional; how it was run: as §2
Homo sapiens [11] = organism: Homo sapiens; test: Concentration required to inhibit the proliferation of human T-lymphocyte CEM/o cells by 50%; format: functional; how it was run: as §4
L1210 [12] = test: Antitumor activity in mice bearing L1210 murine leukemia cell line at a dose of 100 mg/kg/day.; format: functional, Mus musculus; how it was run: as §5
L1210 [13] = test: Concentration required to inhibit the proliferation of L1210 murine leukemia cell line by 50% in presence of exogenous nucleoside dUrd (125 ug/mL).; format: functional, cell-based; details: Mus musculus; how it was run: as §1
[14] = Concentration required to inhibit the proliferation of human T-lymphocyte CEM/AK-/dCK-(Ado and dCyd kinase deficient) cells by 50%; format: functional; how it was run: as §4
[15] = Concentration required to inhibit the proliferation of human T-lymphocyte CEM/AK-(Ado kinase deficient) cells by 50%; format: functional; how it was run: as §4
[16] = Concentration required to inhibit the proliferation of human T-lymphocyte CEM/dCK-(dCyd kinase deficient) cells by 50%; format: functional; how it was run: as §4
CEM (Homo sapiens) [17] = test: Concentration required to inhibit the proliferation of human T-lymphocyte CEM/o cells by 50%
CEM (Homo sapiens) [18] = test: as above; remark: listed apart in the source

Row | SMILES | IC50 (L1210 [6]) | IC50 (MT4) | IC50 [9] | IC50 [10] | further results
1 | C=C1C(n2ccc(N)nc2=O)O[C@H](CO)[C@@H]1O (some centres not stated) | 2 µM | 0.19 µM | 11 µM | 0.11 µM | IC50 (L1210 [1]): 475 µM; IC50 (L1210 [2]): 1.18 µM; IC50 (Raji [3]): 31 µM; IC50 (Raji [4]): 0.025 µM; IC50 (Raji [5]): 0.035 µM; IC50 (Homo sapiens [7]): 60 µM; Mean survival time (L1210 [8]): 12 days; IC50 (Homo sapiens [11]): 0.046 µM; Mean survival time (L1210 [12]): 15.6 days; IC50 (L1210 [13]): 1.47 µM
2 | C=C1[C@@H](O)[C@H](n2ccc(=O)[nH]c2=O)O[C@@H]1CO | > 500 µM | 450 µM | > 500 µM | > 500 µM | –
3 | C=C1[C@@H](O)[C@H](n2cnc3c(Cl)nc(N)nc32)O[C@@H]1CO | 441 µM | > 500 µM | 469 µM | > 500 µM | –
4 | C=C1[C@@H](O)[C@H](n2cnc3c(SC)nc(N)nc32)O[C@@H]1CO | > 500 µM | > 500 µM | > 500 µM | > 500 µM | –
5 | C=C1[C@@H](O)[C@H](n2cnc3c(OC)nc(N)nc32)O[C@@H]1CO | 446 µM | > 500 µM | 439 µM | > 500 µM | –
6 | C=C1[C@@H](O)[C@H](n2ccc(N)nc2=O)O[C@@H]1CO | 378 µM | 121 µM | > 500 µM | 172 µM | IC50 (Raji [3]): > 500 µM; IC50 (Raji [4]): 33 µM; IC50 (Raji [5]): 52 µM; IC50 (Homo sapiens [7]): > 500 µM; IC50 (Homo sapiens [11]): 63 µM
7 | C=C1[C@@H](O)[C@H](n2cnc3c(O)nc(N)nc32)O[C@@H]1CO | > 200 µM | > 200 µM | > 200 µM | > 200 µM | IC50 [14]: > 500 µM; IC50 [15]: > 500 µM; IC50 [16]: > 500 µM; IC50 (CEM (Homo sapiens) [18]): > 500 µM

Continued, in another order:

Row | IC50 (L1210 [6]) | SMILES | IC50 (MT4) | IC50 [9] | IC50 [10] | further results
8 | > 200 µM | C=C1[C@@H](O)[C@H](n2cnc3c(N)nc(N)nc32)O[C@@H]1CO | > 200 µM | > 200 µM | > 200 µM | IC50 [14]: > 500 µM; IC50 [15]: > 500 µM; IC50 [16]: > 500 µM; IC50 (CEM (Homo sapiens) [17]): > 500 µM
9 | 207 µM | C=C1[C@@H](O)[C@H](n2cnc3c(S)nc(N)nc32)O[C@@H]1CO | 12 µM | 495 µM | 276 µM | –
10 | > 200 µM | C=C1[C@@H](O)[C@H](n2cnc3c(O)ncnc32)O[C@@H]1CO | > 200 µM | > 200 µM | > 200 µM | –
11 | 228 µM | C=C1[C@@H](O)[C@H](n2cnc3c(N)ncnc32)O[C@@H]1CO | 43 µM | 466 µM | > 500 µM | –
